Source: PubChem
Compounds with a hit are over-represented: about 1.1% of the library has one in this group of screens.
Yeast tox: yeast growth toxicity, wild-type and mutant, primary screen, cytotoxicity control for eIF2B function restoration project, wild-type and eIF2Bepsilon R284H mutant, A595; S. cerevisiae wild-type growth, A595 turbidity, 16 h; growth inhibition, % at 25 µM (by protocol); 30,000 compounds, 0.3% hits; AID 685, 2007;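 active = mutant and wild-type yeast strains alike exhibit over 30% growth inhibition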
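Schedule: 16 h growth with compound, 30 °C. System: yeast, wild-type or eIF2Bepsilon-R284H mutant. Doses: one dose, 25 µM compound[…]. Buffer or medium: YPD. Signal: turbidity measured as absorbance at 595 nm. Read-out basis: growth inhibition (%) versus cell controls and blanks.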
Yeast eIF2B: GCN4-lacZ reporter reduction in eIF2B-epsilon mutant yeast, primary screen, S. cerevisiae, eIF2B-epsilon R284H, Beta-Glo luminescence; inhibition, % at 25 µM (by protocol); 27,000 compounds, 0.91% hits;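 active = mutant luminescence inhibited past about 50% while wild type luminescence and mutant growth stay under set limits, limit read from the data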
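Assay system: yeast eIF2B-epsilon R284H mutant carrying GCN4–beta-galactosidase fusion / Buffer or medium: YPD / Incubation: 16 h growth with compound at 30 °C, 90 min Beta-Glo step / Detection: Beta-Glo luminescence after Z-buffer lysis, growth by 595 nm absorbance / Read-out: % inhibition of reporter signal and growth versus controls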
Numbers stand for hits; . = inactive; / = no result shown.

SMILES | Yeast tox | Yeast eIF2B
Cc1cc(C)cc(NS(=O)(=O)c2ccc3oc(=O)ccc3c2)c1 | . | .
COc1ccc(S(=O)(=O)N2CCC(C(=O)N3CCCCC3)CC2)cc1Cl | . | .
Cc1ccc(OCC(O)CNS(=O)(=O)c2ccccc2C(=O)N2CCCCC2)cc1 (stereo not drawn) | / | .
COC(=O)c1cn(CCOc2ccccc2OC)c2ccccc12 | / | .
Fc1ccc(-c2cc3nc(-c4ccccc4)cc(N4CCN(CCN5CCOCC5)CC4)n3n2)cc1 | 31.4 | .
Cc1ccc(S(=O)(=O)NCCC(=O)O)cc1 | . | .
COc1ccc(N(C(=O)c2ccccc2OC(C)=O)C(C)C2CC2)cc1 (stereo not drawn) | . | .
CCCc1nc(NCC2CCCO2)c2nnn(Cc3ccccc3)c2n1 (stereo not drawn) | . | /
Cc1ccc(S(=O)(=O)N(C)c2ccc(C(=O)N3CCN(Cc4ccc5c(c4)OCO5)CC3)cc2)cc1 | . | /
Cc1ccccc1OCc1nc2c3cnn(C)c3ncn2n1 | . | 54.7
CCCCCOC(=O)Cn1c(SCC(=O)Nc2ccccc2)nc2c1c(=O)[nH]c(=O)n2C | . | 59.5
CN(C)C(=O)Cn1nc(-c2ccccc2)c2ccccc2c1=O | / | .
CC(C)(Oc1ccc(Cl)cc1)C(=O)NCc1ccco1 | . | .
COC(=O)C1(Cc2ccccc2)NC(c2ccccc2C)C2C(=O)N(c3ccc4c(c3)OCO4)C(=O)C21 (stereo not drawn) | . | .
CCCCCCCCCCn1c2c(c(=N)c3c1CCC3)CCC2 | 78.9 | /
Cc1nc(N2CCN(C(=O)c3ccco3)CC2)c2c3c(sc2n1)CCCC3 | . | 52.6
COc1ccccc1NC(=O)c1cc2ccccc2o/c1=N\O | . | 63.9
CC(=O)c1cccc(NC(=O)C2CCN(S(=O)(=O)c3ccccc3)CC2)c1 | . | .
Cn1nnnc1SCC(=O)N1CCc2ccccc2C1 | . | .
CCCCN(CC)C(=O)Cn1cnc2ccc(S(=O)(=O)N3CCC(C)CC3)cc2c1=O | . | .
CCOc1ccc(NC(=O)Nc2cccs2)cc1 | . | .
Cc1ccc(Cn2nnc3c(=O)n(CC(=O)N4CCCc5ccccc54)cnc32)cc1 | . | .
COc1ccc(OC)c(C2=Nn3c(nnc3-c3cccc(OC(C)C)c3)SC2)c1 | . | 59.9
COCCN1C(=O)c2ccccc2C(C(=O)N2CCN(c3ccccc3)CC2)C1c1ccc(F)cc1 (stereo not drawn) | . | .
c1ccc(Oc2nc(Oc3ccccc3)nc(N3CCOCC3)n2)cc1 | . | .
SMILES | Yeast tox | Yeast eIF2B
CCOC(=O)CC(=O)CSc1nc(C)cc(-c2cccnc2)c1C#N | . | 55.1
O=c1c2cnn(-c3ccc(F)cc3)c2ncn1Cc1ccccn1 | . | .
O=C(NCC1CCCO1)c1ccccc1 (stereo not drawn) | . | .
Cc1cccc(Cn2cnc3c(nnn3Cc3ccc(Cl)cc3)c2=O)c1 | . | 59.5
CC(C)NC(=O)CCNS(=O)(=O)c1ccc(Br)cc1 | . | 82.8
Cc1ccc(-c2cc(-c3cccc(F)c3)n[nH]2)c(O)c1 | 30.0 | /
CCCCNC(=O)OC1CCS(=O)(=O)C1 (stereo not drawn) | . | 55.2
O=C(COc1cccc2ccccc12)Nc1nc2ccccc2[nH]1 | 30.0 | /
O=C(Nc1ncc(Cc2ccccc2)s1)C1COc2ccccc2O1 (stereo not drawn) | . | .
CC(C)(Oc1ccc(Cl)cc1)C(=O)Nc1ccncc1 | 75.7 | /
CC1=C(C)/C(=N\OS(=O)(=O)c2ccccc2)C=CC1=O | 99.6 | .
CCOC(=O)Cc1csc(NC(=O)CCc2ccc(S(=O)(=O)N3CCOCC3)cc2)n1 | . | 57.4
CCOC(=O)CC(=O)CSc1nc(-c2cccnc2)cc(C)c1C#N | . | .
CCN(c1cccc(C)c1)c1nc2ccsc2c(=O)s1 | . | .
CC(=O)c1cccc(-n2nnnc2SCC(=O)Nc2cccc(NC(=O)c3ccco3)c2)c1 | . | 61.4
Cc1cccc2cc(CN(Cc3ccccc3)C(=O)N3CCOCC3)c3nnnn3c12 | . | .
Cn1c(=O)[nH]c(=O)c2c1nc(N1CCCCCC1)n2CCSc1nc2ccccc2[nH]1 | . | .
CCCCNS(=O)(=O)c1ccc(NS(=O)(=O)c2c(C)cc(C)cc2C)cc1 | . | .
CCOC(=O)Cn1c(=O)c2c(nc3n2CCN3c2ccc(C)cc2)n(C)c1=O | . | .
CCC(=C(c1ccc(OC)cc1)c1ccc(OC)cc1)c1cn(CC(O)CN2CCN(C)CC2)c2ccccc12 (stereo not drawn) | 101.6 | .
O=C(CNC1CCCCC1)N1CCc2ccccc2C1 | . | /
CC1CCC2(CC1)NC(=O)c1ccccc1O2 (stereo not drawn) | . | .
COc1cc(C(=O)Nc2sc(C(=O)N3CCOCC3)c(C)c2C#N)cc(OC)c1OC | . | .
COC(=O)CSc1snnc1-c1ccc(Cl)cc1Cl | . | .
CCOC(=O)C1=C(N)N2C(=O)CSC2=C(C(=O)OC)C1 | . | .
SMILES | Yeast tox | Yeast eIF2B
CCc1c(C)nc2cc(-c3cc(OC)cc(OC)c3)nn2c1N1CCN(CCN2CCOCC2)CC1 | . | /
COC(=O)c1ccccc1NC(=O)CSc1nc(-c2ccco2)cc(C(F)(F)F)n1 | . | 65.6
COc1ccccc1NC(=O)c1ccccc1SC | . | .
CC(OC(=O)c1nsc(Cl)c1Cl)C(=O)NC(C)(C)C (stereo not drawn) | . | /
c1ccc2oc(CCc3nc4ccccc4o3)nc2c1 | . | .
O=C(CN1C(=O)NC2(CCCCCC2)C1=O)N1CCN(S(=O)(=O)c2ccc(Cl)cc2)CC1 | . | /
CCCCN(CC)C(=O)Cn1c(=O)sc2ccccc21 | . | .
C=CCN(C(=O)CCC(=O)O)C1CC(=O)N(c2ccc(OC)cc2)C1=O (stereo not drawn) | / | 50.4
O=C(Nc1ccccc1)C1CC=CCC1C(=O)OCC1CCCO1 (stereo not drawn) | 33.3 | .
CC1=C(C#N)c2nc(N)c(C#N)c(C)c2/C1=C\c1ccccc1 | 53.2 | .
Oc1ccc(Br)cc1-c1cc(-c2ccc(Cl)cc2)n[nH]1 | . | /
CCn1c(Sc2nc(C)nc3scc(-c4cccs4)c23)n[nH]c1=O | 46.2 | .
COc1ccc(OCC(=O)NCc2cccnc2)cc1 | / | .
Cc1cc(C)c(S(=O)(=O)N(C)CC(=O)NC2CCCC2)c(C)c1 | . | .
CCCCCn1c(SCC(=O)OCC)nc2cc(C(=O)NCc3ccco3)ccc2c1=O | . | 56.1
CCc1ccc2c(c1)C1(NN=C(c3ccc(C)cc3)S1)C(=O)N2 (stereo not drawn) | / | 59.7
COc1ccc(-c2nnc3n2N=C(C)CS3)cc1OC | . | .
COc1cc(/C=C/C(=O)c2c(O)cc(C)oc2=O)cc(OC)c1O | . | .
Nc1ccc2oc(CCc3ccccc3)nc2c1 | . | 52.9
COC(=O)CSc1nc(-c2cccs2)ccc1C#N | / | .
CN1C(=O)NC2(O)C(=O)c3ccccc3C12O (stereo not drawn) | . | /
COC(=O)Nc1cc(C(F)(F)F)ccc1N1CCN(c2ccccc2)CC1 | . | .
CCOc1ccc(C(O)C(CN2CCOCC2)c2ccccc2)cc1 (stereo not drawn) | . | /
CC(C)(C)C(=O)C(Cc1ccccc1)n1cncn1 (stereo not drawn) | 62.2 | .
CC(=O)Nc1ccc(S(=O)(=O)NCc2ccc(C(=O)NC(C)c3ccccc3)cc2)cc1 (stereo not drawn) | . | .
CCC(=O)Nc1c2c(nn1-c1ccc(C)cc1C)CSC2 | . | 52.1
CC(C)Nc1nc(NC(C)(C)C)nc(Oc2ccc(=O)n(-c3ccccc3)n2)n1 | . | .
CCc1nc2scc(-c3cccs3)c2c(=O)o1 | . | .
